Consider 40 molecules from ChEMBL document CHEMBL2346519, “Substituted indolin-2-ones as p90 ribosomal S6 protein kinase 2 (RSK2) inhibitors: Molecular docking simulation and structure-activity relationship analysis” (Bioorg Med Chem, 2013).

Assay [1] deals with T1, Ribosomal protein S6 kinase alpha-3 (Homo sapiens, UniProt P51812). In words: Inhibition of RSK2 (unknown origin) using AKRRRLSSLRA as substrate at 10 uM after 60 mins by fluorescence assay relative to control.
Assay [2] relates to PC-3. Nature of the assay: Cytotoxicity against human PC3 cells assessed as growth inhibition at 100 uM after 48 hrs by MTT assay relative to control. It counts as functional. The following applies: PC-3, 48 h, read-out: GI. The method in brief: (§1)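 Single-concentration screen at 100 µM by 48 h MTT. MCF-7 cells were grown in DMEM plus 10% FBS and PC 3 cells in F-12K, 5 × 10^3 cells per well. After 4 h with MTT at 37 °C, formazan was dissolved in DMSO and absorbance read at 570 nm. Percent inhibition is reported.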
A general note: Tetrazolium assays rely on reduction of a dye to a coloured formazan, in cell work by metabolically active cells.

The target in assay [3] is T1, Ribosomal protein S6 kinase alpha-3. In words: Inhibition of RSK2 (unknown origin).
The target is the same in assay [4]. Nature of the assay: Inhibition of RSK2 (unknown origin) using AKRRRLSSLRA as substrate after 60 mins by fluorescence assay.
Assay [5] deals with MCF7. Nature of the assay: Cytotoxicity against human MCF7 cells assessed as growth inhibition after 48 hrs by MTT assay. Type of assay: functional, cell-based. The following applies: MCF7, 48 h. The method, boiled down: (§2)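 MCF-7 cells grown in DMEM plus 10% FBS and PC 3 cells in F-12K, both seeded at 5 × 10^3 per well. Cells were exposed to compounds at various concentrations for 48 h. MTT was then added for 4 h at 37 °C in 5% CO2, formazan was dissolved in DMSO, and absorbance was read at 570 nm. IC50 was taken from inhibition curves of three independent experiments and measured only where inhibition at 100 µM exceeded 50%.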

The subject of assay [6] is PC-3. Nature of the assay: Cytotoxicity against human PC3 cells assessed as growth inhibition after 48 hrs by MTT assay. Type of assay: functional, cell-based. The conditions noted are these: PC-3, 48 h. The method, boiled down:
as §2

The subject of assay [7] is MCF7. In words: Cytotoxicity against human MCF7 cells assessed as growth inhibition at 100 uM after 48 hrs by MTT assay relative to control. Type of assay: functional. The following applies: MCF7, 48 h, read-out: GI. The method in brief: as §1

T1 sequence (P51812 whole entry): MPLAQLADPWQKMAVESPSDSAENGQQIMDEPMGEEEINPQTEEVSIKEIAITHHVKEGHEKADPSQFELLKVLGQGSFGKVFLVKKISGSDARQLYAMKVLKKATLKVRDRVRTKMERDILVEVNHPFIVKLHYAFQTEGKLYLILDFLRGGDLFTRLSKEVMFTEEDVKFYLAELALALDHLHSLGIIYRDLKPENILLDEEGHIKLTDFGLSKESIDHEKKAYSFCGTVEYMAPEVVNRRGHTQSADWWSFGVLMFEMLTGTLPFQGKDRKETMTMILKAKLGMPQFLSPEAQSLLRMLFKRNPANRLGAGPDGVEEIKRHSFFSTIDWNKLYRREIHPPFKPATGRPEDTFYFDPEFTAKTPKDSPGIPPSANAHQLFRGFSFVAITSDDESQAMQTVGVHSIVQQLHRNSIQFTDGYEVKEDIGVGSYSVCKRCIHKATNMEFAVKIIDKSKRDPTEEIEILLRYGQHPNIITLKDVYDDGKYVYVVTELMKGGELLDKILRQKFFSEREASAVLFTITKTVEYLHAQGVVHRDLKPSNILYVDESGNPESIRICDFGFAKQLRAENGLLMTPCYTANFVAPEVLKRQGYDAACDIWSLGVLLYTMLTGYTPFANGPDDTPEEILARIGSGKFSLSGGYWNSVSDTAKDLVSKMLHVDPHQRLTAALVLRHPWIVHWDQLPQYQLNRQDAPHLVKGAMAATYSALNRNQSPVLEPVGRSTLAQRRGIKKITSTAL

Broadly, the inhibition is how much of the control response was suppressed. Low values mean a response near the control, high ones a response far below the control. `O=C1Nc2ccc(Cl)cc2/C1=C/c1c[nH]nc1-c1ccccc1`: in assay [1], the inhibition is 33.2%.

Molecule `COc1ccc(-n2c(/C=C3\C(=O)Nc4ccccc43)nc3ccc(I)cc3c2=O)cc1` had an inhibition in assay [1] of 13.4%.

In turn, `O=C1Nc2ccc(F)cc2/C1=C/c1ccc(-c2cccc(Br)c2)o1` came in with an inhibition in assay [1] of 26.3%.

Usually IC50 stands for the concentration needed to halve the response being measured. With `O=C1Nc2ccccc2/C1=C/c1ccco1`, the inhibition of growth at 100 µM in the assay on PC-3 [2] is below 10%. The half-maximal inhibitory concentration (IC50) in assay [3] worked out at 7.76 µM; in assay [4], 3.47 µM; in the assay with MCF7 [5], 30.1 µM. Moreover, the inhibition in assay [1] was found to be 69.6%.

Molecule `O=C1Nc2ccccc2/C1=C/c1c[nH]nc1-c1ccc(F)cc1` gave an inhibition in assay [1] of 38.6%.

`O=C1Nc2ccc(Cl)cc2/C1=C1/S/C(=N\c2ccccc2)N(c2ccccc2)C1=O`: the inhibition in assay [1] was below 10%.

Consider `O=C1Nc2ccccc2/C1=C/c1c[nH]nc1-c1ccccc1`, for which the IC50 was 2.72 µM in assay [4], 6.19 µM in the assay on PC-3 [6] and 8.55 µM with MCF7 [5]. Also, the inhibition in assay [1] came to 79.5%.

Consider `O=C1Nc2ccc([N+](=O)[O-])cc2/C1=C\c1ccco1`, for which the inhibition in assay [1] came to 29.8%.

On to `O=C1Nc2ccc(Br)cc2/C1=N/NC(=O)c1ccco1`, for which the inhibition in assay [1] came to 11.5%.

The molecule `O=C1Nc2ccc(Br)cc2/C1=C/c1ccc(-c2ccccc2Cl)o1` gave an inhibition in assay [1] of 22.3%.

Regarding `Cc1ccc(N/N=C2/C(=O)Nc3ccc(F)cc32)cc1`, the inhibition in assay [1] was found to be 30.1%.

Turning to `O=C1Nc2ccc(Cl)cc2/C1=C/c1ccc(-c2ccccc2Cl)o1`, the inhibition in assay [1] is 32.1%.

`NC(=O)c1ccc(/N=C2/C(=O)Nc3ccccc32)cc1` had an inhibition in assay [1] below 10%.

Consider `O=C1Nc2ccc(Cl)cc2/C1=C\c1ccco1`, for which the IC50 came out at 2.02 µM in assay [4], 23.9 µM with PC-3 [6] and 14.7 µM in the assay on MCF7 [5]. In addition, the inhibition in assay [1] was found to be 84.8%.

In assay [1], `O=C1Nc2ccc(Br)cc2/C1=N/NC(=O)c1ccc2c(c1)OCO2` registered an inhibition below 10%.

Molecule `O=C1Nc2ccccc2/C1=C/c1ccc(-c2cccc(Br)c2)o1` yielded an inhibition in assay [1] of 21.9%.

In assay [1], `O=C1Nc2ccc(Br)cc2/C1=C/c1c[nH]nc1-c1ccccc1` showed an inhibition of 33.6%.

Molecule `O=C1Nc2ccccc2/C1=N/N=C1\CCCc2c1[nH]c1ccc(Cl)cc21` displayed an inhibition in assay [1] below 10%.

In turn, `O=C1Nc2ccc(Cl)cc2/C1=C/c1c[nH]nc1-c1ccc(Cl)cc1` displayed an inhibition in assay [1] below 10%.

For `Nc1ccc2c(c1)/C(=C\c1ccco1)C(=O)N2`, the inhibition of growth at 100 µM with PC-3 [2] was below 10%. Further, the IC50 amounted to 2.49 µM in assay [4] and 15.5 µM in the assay with MCF7 [5]. The molecule further gave an inhibition in assay [1] of 100%.

Regarding `CCc1cccc2c1NC(=O)/C2=C1\SC(=S)NC1=O`, the results for the inhibition of growth at 100 µM in the assay with PC-3 [2] and in the assay with MCF7 [7] were 40.9% and 16%, respectively. The molecule also showed an IC50 in assay [4] of 17 µM. The inhibition in assay [1] was 50.1%.

`O=C1Nc2ccccc2/C1=C/c1ccc(CN2C(=O)c3ccccc3C2=O)o1` yielded an inhibition in assay [1] of 16.5%.

For the molecule `O=C1Nc2ccccc2/C1=C/c1ccc(-c2ccccc2Cl)o1`, in assay [1], the inhibition came out at 16.8%.

Turning to `O=C1Nc2ccc(Br)cc2/C1=C/c1ccc(-c2cccc(Br)c2)o1`, in assay [1], the inhibition was below 10%.

Consider `O=C1Nc2ccc(F)cc2/C1=C/c1c[nH]nc1-c1ccccc1`, for which the inhibition of growth at 100 µM in the assay on PC-3 [2] and in the assay with MCF7 [7] was below 10% in each case. The IC50 in assay [4] worked out at 8.59 µM. In assay [1], this molecule yielded an inhibition of 78.4%.

Regarding `O=C1Nc2ccc(F)cc2/C1=C/c1ccc(-c2ccccc2Cl)o1`, the inhibition in assay [1] worked out at 17.1%.

In the case of `Cn1cc(C2=C(c3cn(CCCSC(=N)N)c4ccccc34)C(=O)NC2=O)c2ccccc21` [BISINDOLYLMALEIMIDE IX], in the assay with PC-3 [6], the IC50 is 1.74 µM.

`CCc1ccc2c(c1)/C(=N\NC(=O)CSc1ccc(Cl)cc1)C(=O)N2` returned an inhibition in assay [1] below 10%.

Molecule `O=C1Nc2ccc(Cl)cc2/C1=C/c1ccc(-c2cccc(Br)c2)o1` yielded an inhibition in assay [1] below 10%.

In assay [1], `CC(=O)NN1C(=O)/C(=C2/C(=O)Nc3ccc(C)cc32)SC1=S` displayed an inhibition of 41.1%.

`COc1ccc2c(c1)/C(=C\c1ccco1)C(=O)N2` showed an inhibition in assay [1] of 25.6%.

Molecule `CCn1c(/C=C2\C(=O)Nc3ccccc32)nc2ccccc2c1=O` registered an inhibition in assay [1] below 10%.

Regarding `N=C1NC(=O)/C(=C2/C(=O)Nc3cc(Cl)ccc32)S1`, in assay [1], the inhibition stood at 18.4%.

Consider `O=C1Nc2ccc(F)cc2/C1=C/c1c[nH]nc1-c1ccc(F)cc1`, for which the inhibition in assay [1] is below 10%.

In the case of `O=C1Nc2ccc(Br)cc2/C1=C/c1c[nH]nc1-c1ccc(F)cc1`, the inhibition in assay [1] is below 10%.

For the molecule `Cc1cccc2c1NC(=O)/C2=C1\SC(=S)NC1=O`, the inhibition of growth at 100 µM in the assay with PC-3 [2] is below 10%; in the assay with MCF7 [7], 41.5%. Also, inhibition in assay [4] was half-maximal at 1.68 µM (IC50). In addition, the inhibition in assay [1] worked out at 92.4%.

`O=C1Nc2ccccc2/C1=C/c1ccc(-c2c(Cl)cc(C(F)(F)F)cc2Cl)o1` displayed an inhibition in assay [1] below 10%.

Take `O=C1Nc2ccc(Cl)cc2/C1=C/c1c[nH]nc1-c1ccc(F)cc1`: the inhibition in assay [1] was determined as 44.5%.

`O=C1Nc2ccc(Br)cc2/C1=C\c1ccco1`: the IC50 in assay [4] was 1.51 µM; in the assay on PC-3 [6], 16.9 µM; in the assay on MCF7 [5], 9.84 µM. In addition, in assay [1], the inhibition was 87.3%.

For the molecule `Cc1c(Cl)ccc2c1NC(=O)/C2=C1\SC(=S)NC1=O`, the inhibition in assay [1] amounted to 39.6%.
